# In ChEMBL document CHEMBL4052825, “Identification of Novel Coumestan Derivatives as Polyketide Synthase 13 Inhibitors against Mycobacterium tuberculosis” (J Med Chem, 2018):
# Calls of active or inactive are those of the source. No cut-off for these calls is given here.
# System: Vero
# Assay: Cytotoxicity against African green monkey Vero cells after 72 hrs by MABA
# Assay type: cell-based
# Settings: Chlorocebus sabaeus
row,Compound,IC50
1,CCOC(=O)c1c(-c2ccccc2)oc2ccc3c(c12)CN(CC1CC1)CO3,8 µg/mL
2,CCOC(=O)c1c(-c2ccccc2)oc2ccc(O)c(CN3CCC(C)CC3)c12,16 µg/mL
3,Cc1ccc2oc(=O)c3c(oc4ccc(O)c(CN5CCCCC5)c43)c2c1,8 µg/mL
4,O=c1oc2cc(F)ccc2c2oc3ccc(O)c(CN4CCCCC4)c3c12,8 µg/mL
5,O=c1oc2ccccc2c2oc3ccc4c(c3c12)CN(C1CCCC1)CO4,0.5 µg/mL
6,O=c1oc2ccccc2c2oc3ccc(O)c(CN4CCCCC4)c3c12,4 µg/mL
7,O=c1oc2cc(Br)ccc2c2oc3ccc(O)c(CN4CCCCC4)c3c12,8 µg/mL
8,CCOC(=O)c1c(-c2ccc(F)cc2)oc2ccc(O)c(CN3CCCCC3)c12,16 µg/mL
9,COc1ccc2c(c1)oc(=O)c1c2oc2ccc(O)c(CN3CCCCC3)c21,4 µg/mL

# System: HEK293
# Assay: Cytotoxicity against human HEK293 cells after 48 hrs by CellTiter96 AQueous one solution assay
# Assay type: cell-based
# Settings: HEK293, 48 h
# Method in brief: (§1)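 Human cell cytotoxicity. QSG-7701 and HEK293 grown in DMEM; MRC-5 and HFL-1 grown in DMEM/F12. Both media carried 10% FBS with penicillin/streptomycin, 37°C, 5% CO2. Cells seeded at 5,000/well, incubated overnight, then exposed to compound for 48 h. CellTiter 96 AQueous One added for 1 h, absorbance read at 490 nm. IC50 is the mean of three independent experiments.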
row,Compound,IC50
1,O=c1oc2ccccc2c2oc3ccc(O)c(CN4CCCCC4)c3c12,> 50 µg/mL
2,COc1ccc2c(c1)oc(=O)c1c2oc2ccc(O)c(CN3CCCCC3)c21,> 50 µg/mL

# System: not listed separately
# Assay: Selectivity index, ratio of IC50 for human HFL1 cells to MIC=<90 for Mycobacterium tuberculosis H37Rv
# Assay type: toxicity
# Settings: read-out: Selectivity Index
row,Compound,selectivity ratio
1,O=c1oc2ccccc2c2oc3ccc(O)c(CN4CCCCC4)c3c12,> 100
2,COc1ccc2c(c1)oc(=O)c1c2oc2ccc(O)c(CN3CCCCC3)c21,> 100

# System: Mycobacterium tuberculosis
# Assay: Antitubercular activity against Mycobacterium tuberculosis H37Rv infected in Balb/C mouse assessed as reduction in bacterial growth in mouse serum at 100 mg/kg, po administered via gavage after 30 mins dose by MABA
# Assay type: functional, organism-based
# Settings: not given
# Method in brief: (§2)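 Oral serum inhibition titration. Six-week female BALB/c mice (20 g) gavaged with 100 mg/kg compound suspended in 0.5% carboxymethylcellulose. Isoniazid 10 mg/kg was the positive control and vehicle alone the negative control. Cardiac blood taken at 30, 60 and 120 min and serum separated. Serum two-fold serially diluted with 10^4 CFU M. tuberculosis H37Rv, incubated 7 days, read by MABA.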
row,Compound,Activity
1,O=c1oc2ccccc2c2oc3ccc(O)c(CN4CCCCC4)c3c12,Active

# System: not listed separately
# Assay: Selectivity index, ratio of IC50 for human QSG7701 cells to MIC=<90 for Mycobacterium tuberculosis H37Rv
# Assay type: toxicity
# Settings: read-out: Selectivity Index
row,Compound,selectivity ratio
1,O=c1oc2ccccc2c2oc3ccc(O)c(CN4CCCCC4)c3c12,> 100
2,COc1ccc2c(c1)oc(=O)c1c2oc2ccc(O)c(CN3CCCCC3)c21,> 100

# System: not listed separately
# Assay: Selectivity index, ratio of IC50 for African green monkey Vero cells to MIC=<90 for Mycobacterium tuberculosis H37Rv
# Assay type: toxicity
# Settings: read-out: Selectivity Index
# Method in brief: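 Vero (African green monkey kidney) cytotoxicity IC50 by MABA, divided by the MABA MIC against M. tuberculosis H37Rv to give SI = IC50/MIC.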
row,Compound,selectivity ratio
1,CCOC(=O)c1c(-c2ccccc2)oc2ccc3c(c12)CN(CC1CC1)CO3,8
2,CCOC(=O)c1c(-c2ccccc2)oc2ccc(O)c(CN3CCC(C)CC3)c12,16
3,Cc1ccc2oc(=O)c3c(oc4ccc(O)c(CN5CCCCC5)c43)c2c1,16
4,O=c1oc2cc(F)ccc2c2oc3ccc(O)c(CN4CCCCC4)c3c12,8
5,O=c1oc2ccccc2c2oc3ccc4c(c3c12)CN(C1CCCC1)CO4,1
6,O=c1oc2ccccc2c2oc3ccc(O)c(CN4CCCCC4)c3c12,16 to 32
7,O=c1oc2cc(Br)ccc2c2oc3ccc(O)c(CN4CCCCC4)c3c12,8
8,CCOC(=O)c1c(-c2ccc(F)cc2)oc2ccc(O)c(CN3CCCCC3)c12,32
9,COc1ccc2c(c1)oc(=O)c1c2oc2ccc(O)c(CN3CCCCC3)c21,16

# System: not listed separately
# Assay: Cytotoxicity against human QSG7701 cells after 48 hrs by CellTiter96 AQueous one solution assay
# Assay type: cell-based
# Settings: QSG7701, 48 h
# Method in brief: as §1
row,Compound,IC50
1,O=c1oc2ccccc2c2oc3ccc(O)c(CN4CCCCC4)c3c12,> 50 µg/mL
2,COc1ccc2c(c1)oc(=O)c1c2oc2ccc(O)c(CN3CCCCC3)c21,38.8 µg/mL

# System: Mycobacterium tuberculosis
# Assay: Antitubercular activity against Mycobacterium tuberculosis H37Rv infected in Balb/C mouse assessed as reduction in bacterial growth in mouse serum at 100 mg/kg, po administered via gavage after 30 to 120 mins by MABA
# Assay type: functional, organism-based
# Settings: not given
# Method in brief: as §2
row,Compound,Activity
1,CCOC(=O)c1c(-c2ccccc2)oc2ccc(O)c(CN3CCC(C)CC3)c12,inactive
2,O=c1oc2ccccc2c2oc3ccc(O)c(CN4CCCCC4)c3c12,Active
3,CCOC(=O)c1c(-c2ccc(F)cc2)oc2ccc(O)c(CN3CCCCC3)c12,inactive
4,COc1ccc2c(c1)oc(=O)c1c2oc2ccc(O)c(CN3CCCCC3)c21,Active

# System: HFL1
# Assay: Cytotoxicity against HFL1 cells after 48 hrs by CellTiter96 AQueous one solution assay
# Assay type: cell-based
# Settings: Homo sapiens, HFL1, 48 h
# Method in brief: as §1
row,Compound,IC50
1,O=c1oc2ccccc2c2oc3ccc(O)c(CN4CCCCC4)c3c12,> 50 µg/mL
2,COc1ccc2c(c1)oc(=O)c1c2oc2ccc(O)c(CN3CCCCC3)c21,50.2 µg/mL

# System: not listed separately
# Assay: Metabolic stability in human liver microsomes assessed as parent compound remaining at 10 uM after 60 mins in presence of NADPH
# Assay type: ADME, microsome
# Settings: read-out: Stability
row,Compound,"remaining at 1 h, 10 µM"
1,O=c1oc2ccccc2c2oc3ccc(O)c(CN4CCCCC4)c3c12,14.5%
2,COc1ccc2c(c1)oc(=O)c1c2oc2ccc(O)c(CN3CCCCC3)c21,45.5%

# System: Mycobacterium tuberculosis
# Assay: Antitubercular activity against Mycobacterium tuberculosis by microdilution method
# Assay type: functional
# Settings: not given
# Method in brief: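 Whole-cell MIC against M. tuberculosis strain H37Rv, measured by the microplate Alamar Blue assay (MABA) following a previously reported procedure; MIC values given in […].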
row,Compound,MIC
1,COC(=O)c1c(NC(=O)c2c(F)c(F)c(F)c(F)c2F)sc2c1CCCCC2,1 µM
2,CCOC(=O)c1c(NC(=O)c2c(F)c(F)c(F)c(F)c2F)sc(C(N)=O)c1C,0.5 µM

# System: MRC5
# Assay: Cytotoxicity against human MRC5 cells after 48 hrs by CellTiter96 AQueous one solution assay
# Assay type: cell-based
# Settings: MRC5, 48 h
# Method in brief: as §1
row,Compound,IC50
1,O=c1oc2ccccc2c2oc3ccc(O)c(CN4CCCCC4)c3c12,> 50 µg/mL
2,COc1ccc2c(c1)oc(=O)c1c2oc2ccc(O)c(CN3CCCCC3)c21,> 50 µg/mL

# System: not listed separately
# Assay: Selectivity index, ratio of IC50 for human HEK293 cells to MIC=<90 for Mycobacterium tuberculosis H37Rv
# Assay type: toxicity
# Settings: read-out: Selectivity Index
row,Compound,selectivity ratio
1,O=c1oc2ccccc2c2oc3ccc(O)c(CN4CCCCC4)c3c12,> 100
2,COc1ccc2c(c1)oc(=O)c1c2oc2ccc(O)c(CN3CCCCC3)c21,> 100

# System: not listed separately
# Assay: Selectivity index, ratio of IC50 for human MRC5 cells to MIC=<90 for Mycobacterium tuberculosis H37Rv
# Assay type: toxicity
# Settings: read-out: Selectivity Index
row,Compound,selectivity ratio
1,O=c1oc2ccccc2c2oc3ccc(O)c(CN4CCCCC4)c3c12,> 100
2,COc1ccc2c(c1)oc(=O)c1c2oc2ccc(O)c(CN3CCCCC3)c21,> 100

# System: Mycobacterium tuberculosis H37Rv
# Assay: Inhibition of PKS13 in Mycobacterium tuberculosis H37Rv assessed as reduction in bacterial growth after […] by MABA
# Settings: not given
row,Compound,MIC=<90
1,CCOC(=O)c1c(-c2ccccc2)oc2ccc3c(c12)CN(CC1CC1)CO3,1 µg/mL
2,CCOC(=O)c1c(-c2ccccc2)oc2ccc(O)cc12,> 64 µg/mL
3,CCOC(=O)c1c(-c2ccccc2)oc2ccc(O)c(CN3CCC(C)CC3)c12,2.5 µM
4,COc1ccc2c(c1)oc(=O)c1c2oc2ccc3c(c21)CN(CC1CC1)CO3,2 µg/mL
5,CCOC(=O)c1c(-c2ccccc2)oc2ccc3c(c12)CN(C1CC1)CO3,16 µg/mL
6,Cc1ccc2oc(=O)c3c(oc4ccc(O)c(CN5CCCCC5)c43)c2c1,0.5 µg/mL
7,CCOC(=O)c1c(-c2ccccc2)oc2ccc(O)c(CN3CCOCC3)c12,> 64 µg/mL
8,COc1ccc2oc(=O)c3c(oc4ccc5c(c43)CN(CC3CC3)CO5)c2c1,16 µg/mL
9,CCOC(=O)c1c(-c2ccc(F)cc2OC)oc2ccc(O)c(CN3CCCCC3)c12,8 µg/mL
10,O=C(O)c1c(-c2ccccc2)oc2ccc(O)c(CN3CCCCC3)c12,> 64 µg/mL
11,O=c1oc2cc(Cl)c(Cl)cc2c2oc3ccc4c(c3c12)CN(CC1CC1)CO4,> 64 µg/mL
12,O=c1oc2cc(F)ccc2c2oc3ccc(O)c(CN4CCCCC4)c3c12,1 µg/mL
13,CCOC(=O)c1c(-c2ccccc2)oc2ccc(O)c(CN3CCCC3)c12,2 µg/mL
14,CCOC(=O)c1c(-c2ccccc2)oc2ccc(O)c(CN3CCC(CO)CC3)c12,16 µg/mL
15,O=c1oc2ccccc2c2oc3ccc4c(c3c12)CN(C1CCCC1)CO4,0.5 µg/mL
16,COc1ccc2oc(=O)c3c(oc4ccc(O)c(CN5CCCCC5)c43)c2c1,4 µg/mL
17,CCOC(=O)c1c(-c2ccc(C(F)(F)F)cc2)oc2ccc(O)c(CN3CCCCC3)c12,8 µg/mL
18,Cc1cc2oc(=O)c3c(oc4ccc5c(c43)CN(CC3CC3)CO5)c2cc1C,8 µg/mL
19,CCNC(=O)c1c(-c2ccccc2)oc2ccc(O)c(CN3CCCCC3)c12,4 µg/mL
20,CCOC(=O)c1c(-c2ccc(OC)cc2OC)oc2ccc(O)c(CN3CCCCC3)c12,16 µg/mL
21,CCOC(=O)c1c(-c2ccc(C)cc2)oc2ccc3c(c12)CN(CC1CC1)CO3,4 µg/mL
22,O=C(NC12CC3CC(CC(C3)C1)C2)c1c(-c2ccccc2)oc2ccc(O)c(CN3CCCCC3)c12,> 64 µg/mL
23,CCOC(=O)c1c(-c2ccc(Br)cc2OC)oc2ccc(O)c(CN3CCCCC3)c12,> 64 µg/mL
24,Cc1ccc2oc(=O)c3c(oc4ccc5c(c43)CN(CC3CC3)CO5)c2c1,4 µg/mL

row,Compound,MIC=<90
1,O=C(NCc1ccccc1)c1c(-c2ccccc2)oc2ccc(O)c(CN3CCCCC3)c12,16 µg/mL
2,O=C(NC1CC1)c1c(-c2ccccc2)oc2ccc(O)c(CN3CCCCC3)c12,8 µg/mL
3,CCOC(=O)c1c(-c2cc(C)ccc2OC)oc2ccc3c(c12)CN(CC1CC1)CO3,8 µg/mL
4,CCOC(=O)c1c(-c2ccccc2)oc2ccc(O)c(CN3CCN(C)CC3)c12,> 64 µg/mL
5,CCOC(=O)c1c(-c2cc(C)c(C)cc2OC)oc2ccc(O)c(CN3CCCCC3)c12,4 µg/mL
6,O=c1oc2ccccc2c2oc3ccc(O)c(CN4CCCCC4)c3c12,0.125 to 0.25 µg/mL
7,O=c1oc2ccc(Br)cc2c2oc3ccc4c(c3c12)CN(CC1CC1)CO4,8 µg/mL
8,CCOC(=O)c1c(-c2ccc(OC)cc2)oc2ccc3c(c12)CN(CC1CC1)CO3,2 µg/mL
9,O=c1oc2ccc(F)cc2c2oc3ccc4c(c3c12)CN(CC1CC1)CO4,16 µg/mL
10,O=c1oc2cc(Br)ccc2c2oc3ccc(O)c(CN4CCCCC4)c3c12,1 µg/mL
11,O=c1oc2ccccc2c2oc3ccc4c(c3c12)CN(CC1CC1)CO4,2 µg/mL
12,CCOC(=O)c1c(-c2ccccc2)oc2ccc(OC)c(CN3CCCCC3)c12,16 µg/mL
13,CCOC(=O)c1c(-c2ccc(OC)cc2)oc2ccc(O)c(CN3CCCCC3)c12,16 µg/mL
14,CCOC(=O)c1c(-c2ccc(F)cc2)oc2ccc(O)c(CN3CCCCC3)c12,0.5 µg/mL
15,CCOC(=O)c1c(-c2ccccc2)oc2ccc(O)c(CN3CCCCC3)c12,2 µg/mL
16,O=c1oc2ccc(Cl)cc2c2oc3ccc4c(c3c12)CN(CC1CC1)CO4,16 µg/mL
17,O=c1oc2ccccc2c2oc3ccc(O)cc3c12,> 64 µg/mL
18,O=c1oc2ccccc2c2oc3ccc4c(c3c12)CN(C1CCCCC1)CO4,16 µg/mL
19,CCOC(=O)c1c(-c2ccccc2)oc2ccc3c(c12)CN(CCC(C)C)CO3,4 µg/mL
20,CCCN(CCC)Cc1c(O)ccc2oc(-c3ccccc3)c(C(=O)OCC)c12,8 µg/mL
21,COc1ccc2c(c1)oc(=O)c1c2oc2ccc(O)c(CN3CCCCC3)c21,0.25 µg/mL
22,CCOC(=O)c1c(-c2ccccc2)oc2ccc3c(c12)CN(C1CCCC1)CO3,2 µg/mL
23,O=C(Nc1ccccc1)c1c(-c2ccccc2)oc2ccc(O)c(CN3CCCCC3)c12,8 µg/mL
